Assay [1] concerns the target T1, Protein cereblon/Focal adhesion kinase 1 (Homo sapiens, UniProt Q05397+Q96SW2). Nature of the assay: Protac activity at CRBN/FAK in human PA1 cells assessed as induction of FAK degradation at 10 nM incubated for 8 hrs by Western blot analysis relative to control. The format is cell-based. To be noted: PA-1. In short, it runs like this: (§1)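 PA1 cells were treated at the indicated doses for 8 h, and FAK was quantified from immunoblots relative to untreated control. Data come from three independent experiments.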
In general terms: In western blotting, separated proteins are transferred to a membrane and probed.

Assay [2] has as its target T1, Protein cereblon/Focal adhesion kinase 1. Nature of the assay: Protac activity at CRBN/FAK in human PA1 cells assessed as induction of FAK degradation at 1 nM incubated for 8 hrs by Western blot analysis relative to control. The settings on record: PA-1. The format is cell-based. In a few lines: as §1
Assay [3] has as its target T2, Protein cereblon/Focal adhesion kinase 1 (Mus musculus) (UniProt P34152+Q8C7D2). Nature of the assay: Protac activity at CRBN/FAK in mouse TM3 cells assessed as reduction in FAK autophosphorylation at tyr 397 residue at 100 nM after 1 hr by Western blot analysis relative to control. In kind it is cell-based. On the set-up: scale not given: the % may be the effect or the level left. In short, it runs like this: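 In a time course, TM3 cells were exposed to 100 nM, and FAK and pFAK Tyr397 levels were followed by immunoblot at successive time points.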

For assay [4], the target named is Protein cereblon/Focal adhesion kinase 1 (Mus musculus, UniProt P34152+Q8C7D2). Nature of the assay: Protac activity at CRBN/FAK in mouse TM3 cells assessed as induction of FAK degradation after 8 hrs by Western blot analysis. In kind it is cell-based. In a few lines: (§2)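 Each cell line was exposed to graded concentrations for 8 h, and FAK protein was detected by immunoblot. DC50 is the concentration giving half-maximal FAK degradation.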

Another assay concerns LNCaP. Nature of the assay: Antiproliferative activity against human LNCAP cells assessed as effect on cell proliferation after 72 hrs by MTS assay. The format is functional, cell-based.
The target of assay [5] is T1, Protein cereblon/Focal adhesion kinase 1. In words: Protac activity at CRBN/FAK in human PA1 cells assessed as reduction FAK degradation at 1 to 100 nM after 8 hrs in presence of 5 uM carfilzomib. In kind it is cell-based. The settings on record: PA-1, dose nM 1-100, time 8.0 hrs. In short, it runs like this:
(§3)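 To test proteasome dependence, PA1 cells received the degrader (1, 10 or 100 nM) for 8 h, either alone or together with MG132 (5 μM) or carfilzomib (5 μM). Each inhibitor was also given alone. FAK was assessed by immunoblot.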

For assay [6] the target is unchanged. In words: Protac activity at CRBN/FAK in human PA1 cells assessed as induction of FAK degradation after 8 hrs by Western blot analysis. The format is cell-based. To be noted: pa-1. In short, it runs like this: as §2
The next assay deals with PA-1. Nature of the assay: Antiproliferative activity against human PA1 cells assessed as effect on cell proliferation after 72 hrs by MTS assay. The format is functional, cell-based. On the technique in general: Tetrazolium dyes change colour on reduction, which living cells bring about.
Assay [7] addresses T1, Protein cereblon/Focal adhesion kinase 1. In words: Protac activity at CRBN/FAK in human LNCAP cells assessed as induction of FAK degradation after 8 hrs by Western blot analysis. In kind it is cell-based. In short, it runs like this: as §2
Assay [8] has the same target. In words: Protac activity at CRBN/FAK in human PA1 cells assessed as FAK degradation at 1 to 100 nM after 8 hrs in presence of 10 uM pomalidomide. To be noted: PA-1, dose nM 1-100, time 8.0 hrs. The format is cell-based. In a few lines: (§4)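 For ligand competition, PA1 cells were treated for 8 h with the degrader (1, 10 or 100 nM) alone, or with excess CRBN ligand pomalidomide (10 μM) or FAK ligand PF562271 (10 μM), alone or combined. FAK was read by immunoblot.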

The target is the same in assay [9]. In words: Protac activity at CRBN/FAK in human Ramos cells assessed as induction of FAK degradation after 8 hrs by Western blot analysis. The format is cell-based. In short, it runs like this:
as §2

Assay [10] concerns the target T2, Protein cereblon/Focal adhesion kinase 1 (Mus musculus). In words: Protac activity at CRBN/FAK in mouse TM3 cells assessed as reduction in FAK autophosphorylation at tyr 397 residue at 1 to 3000 nM after 8 hrs by Western blot analysis. The format is cell-based. The settings on record: dose nM 1-3000, time 8.0 hrs. In a few lines:
(§5)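 TM3 cells were treated at the indicated doses for 8 h, then immunoblotted for FAK phosphorylated at Tyr397.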

The subject of the next assay is TM3. In words: Antiproliferative activity against mouse TM3 cells assessed as effect on cell proliferation after 72 hrs by MTS assay. In kind it is functional, cell-based.
Assay [11] concerns the target T1, Protein cereblon/Focal adhesion kinase 1. In words: Protac activity at CRBN/FAK in human MDA-MB-436 cells assessed as induction of FAK degradation after 8 hrs by Western blot analysis. In kind it is cell-based. In short, it runs like this: as §2
For another assay, the system named is MDA-MB-436. In words: Antiproliferative activity against human MDA-MB-436 cells assessed as effect on cell proliferation after 72 hrs by MTS assay. The format is functional, cell-based.
Assay [12] has as its target T1, Protein cereblon/Focal adhesion kinase 1. Nature of the assay: Protac activity at CRBN/FAK in human PA1 cells assessed as reduction FAK degradation at 1 to 100 nM after 8 hrs in presence of 5 uM MG132. The format is cell-based. The settings on record: PA-1, dose nM 1-100, time 8.0 hrs. In short, it runs like this:
as §3

The target is the same in assay [13]. Nature of the assay: Protac activity at CRBN/FAK in human PA1 cells assessed as FAK degradation at 1 to 100 nM after 8 hrs in presence of 10 uM PF562271. In kind it is cell-based. To be noted: PA-1, dose nM 1-100, time 8.0 hrs. In short, it runs like this:
as §4

The target of assay [14] is T2, Protein cereblon/Focal adhesion kinase 1 (Mus musculus). In words: Protac activity at CRBN/FAK in mouse TM3 cells assessed as reduction in FAK autophosphorylation at tyr 397 residue at <1 nM after 8 hrs by Western blot analysis. In kind it is cell-based. The settings on record: dose nM <1, time 8.0 hrs. In short, it runs like this:
as §5

Another assay deals with Ramos. In words: Antiproliferative activity against human Ramos cells assessed as effect on cell proliferation after 72 hrs by MTS assay. In kind it is functional, cell-based.

Active and inactive are the calls of the source. The rule behind the calls is not given here.

Consider `CN(c1ncccc1CNc1nc(Nc2ccc(NC(=O)c3cn(CCOCCOCCCc4cccc5c4C(=O)N(C4CCC(=O)NC4=O)C5=O)nn3)cc2)ncc1C(F)(F)F)S(C)(=O)=O` (stereo not given), for which the figures for the Activity in assay [1] and in [2] were 90% and 62%, respectively.
As to `CN(c1nccnc1CNc1nc(Nc2ccc(NC(=O)c3cn(CCOCCOCCOCCNc4cccc5c4C(=O)N(C4CCC(=O)NC4=O)C5=O)nn3)cc2)ncc1C(F)(F)F)S(C)(=O)=O` (stereo not given), the results for the Activity in assay [1] and in assay [2] were 92% and 35%, respectively.
Consider `CN(c1ncccc1CNc1nc(Nc2ccc(NC(=O)c3cn(CCCCCCCCNc4cccc5c4C(=O)N(C4CCC(=O)NC4=O)C5=O)nn3)cc2)ncc1C(F)(F)F)S(C)(=O)=O` (stereo not given), for which the Activity was 93% in assay [1] and 67% in [2].
With `CN(c1ncccc1CNc1nc(Nc2ccc(NC(=O)c3cn(CCCCCOCCCc4cccc5c4C(=O)N(C4CCC(=O)NC4=O)C5=O)nn3)cc2)ncc1C(F)(F)F)S(C)(=O)=O` (stereo not given), the Activity worked out at 95% in assay [1] and 85% in assay [2].
For `CN(c1ncccc1CNc1nc(Nc2ccc(NC(=O)c3cn(CCOCCOCCNc4cccc5c4C(=O)N(C4CCC(=O)NC4=O)C5=O)nn3)cc2)ncc1C(F)(F)F)S(C)(=O)=O` (stereo not given), the Activity is > 50% in [3], 99% in [1] and 90% in assay [2]. Besides, the DC50 (commonly the concentration at which degradation of the target reaches its halfway point) in [4] stood at 0.31 nM; in assay [6] it was 0.08 nM; in [7] it was 0.37 nM; in assay [9] it was 0.04 nM; in assay [11] it was 0.33 nM. Besides, the outcome (with LNCaP; in [5]; with PA-1; in assay [8]; in the assay on TM3; in the assay on MDA-MB-436) was inactive. For the same molecule, the result (in [12]; in [13]; with Ramos) was inactive. The outcome in assay [10] and in [14] was Active.
`CN(c1nccnc1CNc1nc(Nc2ccc(NC(=O)c3cn(CCOCCOCCNc4cccc5c4C(=O)N(C4CCC(=O)NC4=O)C5=O)nn3)cc2)ncc1C(F)(F)F)S(C)(=O)=O` (stereo not given): the figures for the Activity in assay [1] and in assay [2] were 96% and 71%, respectively.
Turning to `CN(c1ncccc1CNc1ncc(C(F)(F)F)c(Nc2ccc(NC(=O)c3cn(CCOCCNc4cccc5c4C(=O)N(C4CCC(=O)NC4=O)C5=O)nn3)cc2)n1)S(C)(=O)=O` (stereo not given), the Activity in [1] and in assay [2] was 0% each time.
With `CN(c1ncccc1CNc1nc(Nc2ccc(NC(=O)c3cn(CCOCCOCC#Cc4cccc5c4C(=O)N(C4CCC(=O)NC4=O)C5=O)nn3)cc2)ncc1C(F)(F)F)S(C)(=O)=O` (stereo not given), the Activity in assay [1] came to 90%; in assay [2] it was 62%.
For the molecule `CN(c1nccnc1CNc1nc(Nc2ccc(C(=O)NCc3cn(CCOCCOCCNc4cccc5c4C(=O)N(C4CCC(=O)NC4=O)C5=O)nn3)cc2)ncc1C(F)(F)F)S(C)(=O)=O` (stereo not given), the Activity in assay [1] amounted to 60%; in [2] it was 32%.
For the molecule `CN(c1ncccc1CNc1nc(Nc2ccc(NC(=O)c3cn(CCOCCOCCOCCNc4cccc5c4C(=O)N(C4CCC(=O)NC4=O)C5=O)nn3)cc2)ncc1C(F)(F)F)S(C)(=O)=O` (stereo not given), the Activity stood at 94% in assay [1] and 46% in assay [2].
For the molecule `CN(c1nccnc1CNc1nc(Nc2ccc(NC(=O)c3cn(CCOCCNc4cccc5c4C(=O)N(C4CCC(=O)NC4=O)C5=O)nn3)cc2)ncc1C(F)(F)F)S(C)(=O)=O` (stereo not given), the Activity in [1] stood at 90%; in assay [2] it was 32%.
Turning to `CN(c1ncccc1CNc1ncc(C(F)(F)F)c(Nc2ccc(NC(=O)c3cn(CCOCCOCCOCCNc4cccc5c4C(=O)N(C4CCC(=O)NC4=O)C5=O)nn3)cc2)n1)S(C)(=O)=O` (stereo not given), the Activity in assay [1] and in assay [2] was 0% throughout.
Turning to `CN(c1ncccc1CNc1ncc(C(F)(F)F)c(Nc2ccc(NC(=O)c3cn(CCOCCOCCNc4cccc5c4C(=O)N(C4CCC(=O)NC4=O)C5=O)nn3)cc2)n1)S(C)(=O)=O` (stereo not given), the results for the Activity in [1] and in assay [2] were 2% and 0%, respectively.
With `CCN1C(=O)CCC(N2C(=O)c3cccc(NCCOCCOCCn4cc(C(=O)Nc5ccc(Nc6ncc(C(F)(F)F)c(NCc7cccnc7N(C)S(C)(=O)=O)n6)cc5)nn4)c3C2=O)C1=O` (stereo not given), the Activity in [1] and in [2] was 0% throughout.
With `CN(c1ncccc1CNc1nc(Nc2ccc(NC(=O)c3cn(CCCCCCCCCc4cccc5c4C(=O)N(C4CCC(=O)NC4=O)C5=O)nn3)cc2)ncc1C(F)(F)F)S(C)(=O)=O` (stereo not given), the Activity in assay [1] came out at 85%; in assay [2], 40%.
With `CN(c1ncccc1CNc1nc(Nc2ccc(C(=O)NCc3cn(CCOCCOCCOCCNc4cccc5c4C(=O)N(C4CCC(=O)NC4=O)C5=O)nn3)cc2)ncc1C(F)(F)F)S(C)(=O)=O` (stereo not given), the Activity was determined as 30% in [1] and 10% in [2].
In the same order, the values of `CN(c1nccnc1CNc1nc(Nc2ccc(C(=O)NCc3cn(CCOCCNc4cccc5c4C(=O)N(C4CCC(=O)NC4=O)C5=O)nn3)cc2)ncc1C(F)(F)F)S(C)(=O)=O` (stereo not given) are 71% and 37%.
With `CN(c1ncccc1CNc1nc(Nc2ccc(NC(=O)c3cn(CCOCCOCCOCCOCCNc4cccc5c4C(=O)N(C4CCC(=O)NC4=O)C5=O)nn3)cc2)ncc1C(F)(F)F)S(C)(=O)=O` (stereo not given), the Activity was 82% in assay [1] and 30% in [2].
As for `CN(c1ncccc1CNc1nc(Nc2ccc(C(=O)NCc3cn(CCOCCNc4cccc5c4C(=O)N(C4CCC(=O)NC4=O)C5=O)nn3)cc2)ncc1C(F)(F)F)S(C)(=O)=O` (stereo not given), the results for the Activity in assay [1] and in assay [2] were 81% and 55%, respectively.
Regarding `CN(c1ncccc1CNc1nc(Nc2ccc(NC(=O)c3cn(CCCCCOCC#Cc4cccc5c4C(=O)N(C4CCC(=O)NC4=O)C5=O)nn3)cc2)ncc1C(F)(F)F)S(C)(=O)=O` (stereo not given), the figures for the Activity in [1] and in assay [2] were 90% and 62%, respectively.
As for `CN(c1nccnc1CNc1nc(Nc2ccc(C(=O)NCc3cn(CCOCCOCCOCCNc4cccc5c4C(=O)N(C4CCC(=O)NC4=O)C5=O)nn3)cc2)ncc1C(F)(F)F)S(C)(=O)=O` (stereo not given), the Activity in assay [1] amounted to 22%; in [2] it was 5%.
For `CN(c1ncccc1CNc1nc(Nc2ccc(NC(=O)c3cn(CCCCCCCC#Cc4cccc5c4C(=O)N(C4CCC(=O)NC4=O)C5=O)nn3)cc2)ncc1C(F)(F)F)S(C)(=O)=O` (stereo not given), in that order: 90% and 62%.
`CN(c1ncccc1CNc1nc(Nc2ccc(NC(=O)c3cn(CCOCCNc4cccc5c4C(=O)N(C4CCC(=O)NC4=O)C5=O)nn3)cc2)ncc1C(F)(F)F)S(C)(=O)=O` (stereo not given): the Activity is 92% in [1] and 40% in assay [2].
For the molecule `CN(c1ncccc1CNc1nc(Nc2ccc(C(=O)NCc3cn(CCOCCOCCNc4cccc5c4C(=O)N(C4CCC(=O)NC4=O)C5=O)nn3)cc2)ncc1C(F)(F)F)S(C)(=O)=O` (stereo not given), the Activity is 65% in [1] and 40% in assay [2].

These data come from ChEMBL document CHEMBL4725428 (ACS Med Chem Lett, 2020).
